Tests used:
[1] = molecular target: T1, Aurora kinase A (Homo sapiens) (UniProt O14965); assay: Competitive binding affinity to AURKA (unknown origin) at 10 uM in presence of ATP relative to control
T1 sequence (whole entry): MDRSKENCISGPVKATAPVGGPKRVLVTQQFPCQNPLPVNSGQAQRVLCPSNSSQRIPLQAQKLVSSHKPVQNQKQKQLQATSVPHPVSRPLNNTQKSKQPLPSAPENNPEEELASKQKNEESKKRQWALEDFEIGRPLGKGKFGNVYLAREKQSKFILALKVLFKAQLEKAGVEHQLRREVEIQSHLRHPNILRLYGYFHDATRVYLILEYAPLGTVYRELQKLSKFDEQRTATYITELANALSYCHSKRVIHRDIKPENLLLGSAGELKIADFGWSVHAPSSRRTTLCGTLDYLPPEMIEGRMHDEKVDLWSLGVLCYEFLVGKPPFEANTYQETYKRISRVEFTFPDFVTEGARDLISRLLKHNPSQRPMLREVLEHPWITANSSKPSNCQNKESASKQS

[2] = system: Serine/threonine-protein kinase B-raf (Homo sapiens), P15056 [V600E]; assay: Competitive binding affinity to BRAF V600E mutant (unknown origin) at 10 uM in presence of ATP relative to control
[3] = molecular target: Calcium/calmodulin-dependent protein kinase type II subunit alpha (Homo sapiens) (UniProt Q9UQM7); assay: Competitive binding affinity to CAMK2A (unknown origin) at 10 uM in presence of ATP relative to control
[4] = molecular target: Vascular endothelial growth factor receptor 2 (Homo sapiens) (UniProt P35968); assay: Competitive binding affinity to VEGFR2 (unknown origin) at 10 uM in presence of ATP relative to control
Procedure, shortened: (§1)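 In vitro ATP-site competition binding assay across a diverse panel of 128 kinases, with compound tested at a single concentration. Kinase selectivity scores (S15) were calculated from the panel profiles.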

[5] = molecular target: Dual specificity protein kinase CLK2 (Homo sapiens) (UniProt P49760); assay: Competitive binding affinity to CLK2 (unknown origin) at 10 uM in presence of ATP relative to control
Procedure, shortened: (§2)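 In vitro ATP-site competition binding assay across a diverse panel of 128 kinases, with each compound tested at a single concentration. Kinase binding is expressed relative to control.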

[6] = molecular target: Fibroblast growth factor receptor 3 (Homo sapiens) (UniProt P22607); assay: Competitive binding affinity to FGFR3 (unknown origin) at 10 uM in presence of ATP relative to control
Procedure, shortened: (§3)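 In vitro ATP-site competition binding assay, part of profiling against a diverse panel of 128 kinases. Each compound was tested at a single concentration of 10 µM. Kinome selectivity was summarized as S15 selectivity scores.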

LIM domain kinase 1 = LIM domain kinase 1 (Homo sapiens, UniProt P53667); assay: Competitive binding affinity to LIMK1 (unknown origin) at 10 uM in presence of ATP relative to control; procedure, shortened: as §3
[7] = molecular target: Mitogen-activated protein kinase 9 (Homo sapiens, UniProt P45984)
[8] = molecular target: T2, Aurora kinase C (Homo sapiens) (UniProt Q9UQB9); assay: Competitive binding affinity to AURKC (unknown origin) at 10 uM in presence of ATP relative to control
T2 sequence (whole entry): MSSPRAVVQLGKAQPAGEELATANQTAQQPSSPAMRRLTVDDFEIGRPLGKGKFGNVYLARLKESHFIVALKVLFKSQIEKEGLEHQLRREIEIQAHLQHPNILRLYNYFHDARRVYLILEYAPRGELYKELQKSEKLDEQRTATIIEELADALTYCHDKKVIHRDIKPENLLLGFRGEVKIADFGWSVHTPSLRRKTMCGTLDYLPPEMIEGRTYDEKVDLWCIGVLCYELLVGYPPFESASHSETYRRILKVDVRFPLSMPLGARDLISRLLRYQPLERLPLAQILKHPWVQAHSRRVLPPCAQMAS

[9] = molecular target: Platelet-derived growth factor receptor beta (Homo sapiens, UniProt P09619); assay: Competitive binding affinity to PDGFRB (unknown origin) at 10 uM in presence of ATP relative to control; procedure, shortened: as §2
[10] = molecular target: Dual specificity protein kinase CLK4 (Homo sapiens) (UniProt Q9HAZ1); assay: Competitive binding affinity to CLK4 (unknown origin) at 10 uM in presence of ATP relative to control
[11] = molecular target: Ephrin type-A receptor 2 (Homo sapiens) (UniProt P29317); assay: Competitive binding affinity to EPHA2 (unknown origin) at 10 uM in presence of ATP relative to control; procedure, shortened: as §3
[12] = molecular target: Ephrin type-A receptor 5 (Homo sapiens) (UniProt P54756); assay: Competitive binding affinity to EPHA5 (unknown origin) at 10 uM in presence of ATP relative to control; procedure, shortened: as §3
[13] = molecular target: Tyrosine-protein kinase BTK (Homo sapiens) (UniProt Q06187); assay: Competitive binding affinity to BTK (unknown origin) at 10 uM in presence of ATP relative to control
[14] = molecular target: Protein-tyrosine kinase 6 (Homo sapiens) (UniProt Q13882); assay: Competitive binding affinity to PTK6 (unknown origin) at 10 uM in presence of ATP relative to control; procedure, shortened: as §1
[15] = molecular target: Cyclin-dependent kinase 5 (Homo sapiens) (UniProt Q00535); assay: Competitive binding affinity to CDK5 (unknown origin) at 10 uM in presence of ATP relative to control
[16] = molecular target: T3, Myotonin-protein kinase (Homo sapiens) (UniProt Q09013); assay: Competitive binding affinity to DMPK (unknown origin) at 10 uM in presence of ATP relative to control
T3 sequence (whole entry): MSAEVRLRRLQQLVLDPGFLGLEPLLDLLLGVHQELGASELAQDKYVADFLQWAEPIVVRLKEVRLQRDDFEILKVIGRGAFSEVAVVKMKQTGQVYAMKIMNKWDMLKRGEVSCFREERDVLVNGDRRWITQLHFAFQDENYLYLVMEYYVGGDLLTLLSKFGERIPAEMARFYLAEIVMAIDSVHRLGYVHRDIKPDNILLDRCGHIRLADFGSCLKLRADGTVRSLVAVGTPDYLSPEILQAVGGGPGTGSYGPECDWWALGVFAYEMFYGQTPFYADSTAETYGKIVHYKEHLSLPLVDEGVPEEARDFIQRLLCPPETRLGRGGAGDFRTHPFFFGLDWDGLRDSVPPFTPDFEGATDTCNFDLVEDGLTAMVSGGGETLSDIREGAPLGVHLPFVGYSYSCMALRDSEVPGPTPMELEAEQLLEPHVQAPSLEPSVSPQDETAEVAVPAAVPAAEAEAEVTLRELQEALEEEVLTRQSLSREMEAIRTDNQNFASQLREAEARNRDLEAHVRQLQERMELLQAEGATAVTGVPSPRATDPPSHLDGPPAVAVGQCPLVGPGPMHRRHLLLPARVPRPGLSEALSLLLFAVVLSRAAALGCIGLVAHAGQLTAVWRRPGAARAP

[17] = molecular target: Proto-oncogene tyrosine-protein kinase ROS (Homo sapiens) (UniProt P08922); assay: Competitive binding affinity to ROS1 (unknown origin) at 10 uM in presence of ATP relative to control; procedure, shortened: as §1

Tyrosine-protein kinase BTK (Homo sapiens), sequence (Q06187 whole entry): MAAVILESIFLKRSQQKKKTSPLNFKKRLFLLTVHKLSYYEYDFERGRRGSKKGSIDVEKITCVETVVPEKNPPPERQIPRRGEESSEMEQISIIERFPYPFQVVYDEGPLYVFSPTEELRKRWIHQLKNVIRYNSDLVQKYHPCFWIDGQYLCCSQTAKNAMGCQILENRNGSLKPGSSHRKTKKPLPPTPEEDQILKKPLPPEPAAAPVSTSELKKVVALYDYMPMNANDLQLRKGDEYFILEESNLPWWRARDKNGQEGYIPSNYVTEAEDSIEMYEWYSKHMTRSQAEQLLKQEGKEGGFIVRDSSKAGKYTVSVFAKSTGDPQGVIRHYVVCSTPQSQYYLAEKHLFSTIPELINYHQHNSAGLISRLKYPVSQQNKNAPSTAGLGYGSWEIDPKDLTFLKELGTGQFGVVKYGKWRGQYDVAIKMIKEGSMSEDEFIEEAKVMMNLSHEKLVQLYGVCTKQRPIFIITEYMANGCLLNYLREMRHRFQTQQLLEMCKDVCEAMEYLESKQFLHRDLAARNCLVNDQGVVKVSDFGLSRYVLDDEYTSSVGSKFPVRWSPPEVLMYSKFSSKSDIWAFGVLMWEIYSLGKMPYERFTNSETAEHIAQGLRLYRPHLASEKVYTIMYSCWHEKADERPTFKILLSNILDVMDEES
Ephrin type-A receptor 5 (Homo sapiens), sequence (P54756 whole entry): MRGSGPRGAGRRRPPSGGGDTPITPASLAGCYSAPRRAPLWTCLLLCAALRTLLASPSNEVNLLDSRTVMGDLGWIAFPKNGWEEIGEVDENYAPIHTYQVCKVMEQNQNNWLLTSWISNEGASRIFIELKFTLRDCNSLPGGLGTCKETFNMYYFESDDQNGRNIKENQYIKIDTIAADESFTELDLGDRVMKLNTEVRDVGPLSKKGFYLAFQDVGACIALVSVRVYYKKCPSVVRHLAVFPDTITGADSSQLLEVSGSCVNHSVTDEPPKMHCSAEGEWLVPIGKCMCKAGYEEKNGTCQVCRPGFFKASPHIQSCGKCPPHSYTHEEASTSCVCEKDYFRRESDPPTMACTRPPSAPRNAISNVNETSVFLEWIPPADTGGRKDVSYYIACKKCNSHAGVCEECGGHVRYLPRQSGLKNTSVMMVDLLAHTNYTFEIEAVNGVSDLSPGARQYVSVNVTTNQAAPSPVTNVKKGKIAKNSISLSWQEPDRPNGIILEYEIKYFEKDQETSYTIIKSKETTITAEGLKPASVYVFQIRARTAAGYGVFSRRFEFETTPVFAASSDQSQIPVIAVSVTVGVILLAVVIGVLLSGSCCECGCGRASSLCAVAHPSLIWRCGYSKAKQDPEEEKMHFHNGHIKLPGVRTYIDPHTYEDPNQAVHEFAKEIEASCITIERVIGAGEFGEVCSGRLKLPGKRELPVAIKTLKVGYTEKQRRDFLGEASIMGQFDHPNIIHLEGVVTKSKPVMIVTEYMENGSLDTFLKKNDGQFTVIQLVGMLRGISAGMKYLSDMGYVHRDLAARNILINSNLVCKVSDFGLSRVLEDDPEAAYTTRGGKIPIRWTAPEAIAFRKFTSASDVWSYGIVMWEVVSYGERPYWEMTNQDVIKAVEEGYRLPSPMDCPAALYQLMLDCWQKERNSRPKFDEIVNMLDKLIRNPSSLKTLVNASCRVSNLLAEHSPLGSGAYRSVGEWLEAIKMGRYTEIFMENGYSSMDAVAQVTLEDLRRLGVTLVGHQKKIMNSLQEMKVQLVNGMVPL
Platelet-derived growth factor receptor beta, sequence (P09619 whole entry): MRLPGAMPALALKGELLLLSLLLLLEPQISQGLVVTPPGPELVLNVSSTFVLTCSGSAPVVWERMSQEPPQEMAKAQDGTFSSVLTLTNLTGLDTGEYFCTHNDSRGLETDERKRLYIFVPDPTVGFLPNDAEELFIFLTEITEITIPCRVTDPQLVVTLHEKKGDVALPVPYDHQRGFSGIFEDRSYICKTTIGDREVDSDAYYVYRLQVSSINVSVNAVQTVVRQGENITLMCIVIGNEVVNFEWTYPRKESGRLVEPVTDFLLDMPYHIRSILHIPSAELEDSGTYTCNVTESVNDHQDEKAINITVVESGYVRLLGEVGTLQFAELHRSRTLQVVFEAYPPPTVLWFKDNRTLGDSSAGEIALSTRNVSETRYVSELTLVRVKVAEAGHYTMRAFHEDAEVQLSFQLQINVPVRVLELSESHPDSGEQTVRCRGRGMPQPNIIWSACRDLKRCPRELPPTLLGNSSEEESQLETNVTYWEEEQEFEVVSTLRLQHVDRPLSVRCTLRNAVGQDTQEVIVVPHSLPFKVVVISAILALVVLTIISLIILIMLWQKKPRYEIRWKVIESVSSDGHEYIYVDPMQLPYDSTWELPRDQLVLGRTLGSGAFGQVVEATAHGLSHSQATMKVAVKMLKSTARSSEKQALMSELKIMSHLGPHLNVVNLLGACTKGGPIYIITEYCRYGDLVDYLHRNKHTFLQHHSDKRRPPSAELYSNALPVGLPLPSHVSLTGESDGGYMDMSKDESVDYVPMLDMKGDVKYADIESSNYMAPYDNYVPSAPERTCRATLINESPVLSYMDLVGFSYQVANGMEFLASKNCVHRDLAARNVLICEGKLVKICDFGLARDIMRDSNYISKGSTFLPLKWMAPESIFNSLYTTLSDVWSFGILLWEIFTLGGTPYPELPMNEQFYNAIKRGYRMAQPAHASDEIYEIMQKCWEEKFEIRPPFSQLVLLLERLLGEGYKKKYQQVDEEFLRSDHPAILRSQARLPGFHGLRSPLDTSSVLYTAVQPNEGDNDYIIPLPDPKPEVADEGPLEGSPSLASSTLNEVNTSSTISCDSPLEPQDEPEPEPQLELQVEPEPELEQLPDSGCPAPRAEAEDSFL
Fibroblast growth factor receptor 3 (Homo sapiens), sequence (P22607 23-806 limits assumed): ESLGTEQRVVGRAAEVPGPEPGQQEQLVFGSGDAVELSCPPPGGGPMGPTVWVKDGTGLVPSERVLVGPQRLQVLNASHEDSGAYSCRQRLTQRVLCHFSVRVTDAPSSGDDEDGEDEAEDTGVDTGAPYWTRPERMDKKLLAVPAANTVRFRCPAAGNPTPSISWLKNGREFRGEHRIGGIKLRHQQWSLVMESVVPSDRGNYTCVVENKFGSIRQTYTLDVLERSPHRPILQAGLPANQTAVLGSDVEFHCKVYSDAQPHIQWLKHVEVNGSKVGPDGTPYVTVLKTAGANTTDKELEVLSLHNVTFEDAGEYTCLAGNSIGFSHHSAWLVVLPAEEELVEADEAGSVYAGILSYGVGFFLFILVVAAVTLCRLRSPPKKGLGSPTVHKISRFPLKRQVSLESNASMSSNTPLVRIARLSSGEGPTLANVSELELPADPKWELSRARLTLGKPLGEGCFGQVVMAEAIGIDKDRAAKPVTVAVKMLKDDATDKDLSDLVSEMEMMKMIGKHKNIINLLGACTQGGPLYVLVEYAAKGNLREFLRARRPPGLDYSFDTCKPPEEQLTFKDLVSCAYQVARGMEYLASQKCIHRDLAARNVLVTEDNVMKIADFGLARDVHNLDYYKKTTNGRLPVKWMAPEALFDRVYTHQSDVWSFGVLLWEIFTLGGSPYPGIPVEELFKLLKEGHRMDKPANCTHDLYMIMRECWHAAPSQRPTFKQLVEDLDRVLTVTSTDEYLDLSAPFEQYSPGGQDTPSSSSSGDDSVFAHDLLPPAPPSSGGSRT
Mitogen-activated protein kinase 9, sequence (P45984 whole entry): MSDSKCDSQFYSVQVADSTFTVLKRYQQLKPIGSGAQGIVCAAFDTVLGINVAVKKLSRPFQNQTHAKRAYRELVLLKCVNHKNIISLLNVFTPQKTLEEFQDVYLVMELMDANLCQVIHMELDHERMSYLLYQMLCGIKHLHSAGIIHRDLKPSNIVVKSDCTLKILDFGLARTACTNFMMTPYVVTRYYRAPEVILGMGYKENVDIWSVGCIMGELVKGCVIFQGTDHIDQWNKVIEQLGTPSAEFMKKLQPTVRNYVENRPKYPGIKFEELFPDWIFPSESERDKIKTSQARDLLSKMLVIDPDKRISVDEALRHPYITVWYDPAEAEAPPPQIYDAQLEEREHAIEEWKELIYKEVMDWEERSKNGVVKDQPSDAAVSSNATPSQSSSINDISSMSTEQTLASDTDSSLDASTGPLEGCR
Serine/threonine-protein kinase B-raf (Homo sapiens), P15056 [V600E], sequence (P15056 whole entry V600E): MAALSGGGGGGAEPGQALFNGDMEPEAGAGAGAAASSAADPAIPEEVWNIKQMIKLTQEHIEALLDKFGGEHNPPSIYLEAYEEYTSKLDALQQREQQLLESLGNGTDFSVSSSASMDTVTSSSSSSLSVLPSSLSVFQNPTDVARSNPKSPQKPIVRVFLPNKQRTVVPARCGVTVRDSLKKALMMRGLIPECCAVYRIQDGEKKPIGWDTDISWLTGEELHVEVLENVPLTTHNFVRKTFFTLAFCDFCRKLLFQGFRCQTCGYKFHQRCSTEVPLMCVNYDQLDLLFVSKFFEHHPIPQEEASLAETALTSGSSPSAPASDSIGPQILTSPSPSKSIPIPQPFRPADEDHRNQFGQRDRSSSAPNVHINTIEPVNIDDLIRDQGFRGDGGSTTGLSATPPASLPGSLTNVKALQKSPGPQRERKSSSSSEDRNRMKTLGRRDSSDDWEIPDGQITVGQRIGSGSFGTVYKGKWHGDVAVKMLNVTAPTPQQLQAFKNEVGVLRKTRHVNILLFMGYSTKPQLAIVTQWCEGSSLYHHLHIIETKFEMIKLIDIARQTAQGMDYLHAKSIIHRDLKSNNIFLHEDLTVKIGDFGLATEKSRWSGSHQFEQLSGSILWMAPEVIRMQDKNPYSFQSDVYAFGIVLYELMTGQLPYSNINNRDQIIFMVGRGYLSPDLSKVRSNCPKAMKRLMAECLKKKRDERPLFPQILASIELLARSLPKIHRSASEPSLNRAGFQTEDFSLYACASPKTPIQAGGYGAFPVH
Cyclin-dependent kinase 5 (Homo sapiens), sequence (Q00535 whole entry, looked up): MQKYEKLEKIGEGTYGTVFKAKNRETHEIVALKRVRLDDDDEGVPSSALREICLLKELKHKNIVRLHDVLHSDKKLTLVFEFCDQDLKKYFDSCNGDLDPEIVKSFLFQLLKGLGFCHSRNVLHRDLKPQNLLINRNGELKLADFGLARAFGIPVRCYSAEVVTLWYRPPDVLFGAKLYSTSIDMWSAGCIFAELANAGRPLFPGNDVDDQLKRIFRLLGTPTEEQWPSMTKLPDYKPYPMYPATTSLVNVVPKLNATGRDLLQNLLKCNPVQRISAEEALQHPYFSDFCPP

Compound	inhibition [1] [%]	inhibition [2] [%]	inhibition [3] [%]	inhibition [4] [%]	inhibition [5] [%]	inhibition [6] [%]	inhibition (LIM domain kinase 1) [%]	IC50 [7] [nM]	inhibition [8] [%]	inhibition [9] [%]	inhibition [10] [%]	inhibition [11] [%]	inhibition [12] [%]	inhibition [13] [%]	inhibition [14] [%]	inhibition [15] [%]	inhibition [16] [%]	inhibition [17] [%]
N[C@H]1CC[C@H](Nc2nccc(-n3nnc4ccccc43)n2)CC1	< 50	< 50	84	< 50	100	< 50	< 50	170	97	95	100	< 50	< 50	< 50	< 50	90	< 50	< 50
O[C@H]1CC[C@H](Nc2nccc(-c3n[nH]c4ccccc34)n2)CC1	92	< 50	94	91	95	74	96	650	96	98	100	< 50	< 50	< 50	78	95	80	< 50
O[C@H]1CC[C@H](Nc2nccc(-n3nnc4ccccc43)n2)CC1	< 50	< 50	88	< 50	99	< 50	87	110	< 50	91	98	< 50	< 50	< 50	< 50	74	< 50	< 50
CS(=O)(=O)CCCOc1cccc2c1ccn2-c1ccnc(N[C@H]2CC[C@H](C(=O)N3CCC(O)CC3)CC2)n1	–	–	–	–	–	–	> 85	66	–	> 85	–	–	–	–	–	–	–	–
O=C([C@H]1CC[C@H](Nc2nccc(-n3nnc4ccccc43)n2)CC1)N1CCOCC1	80	< 50	< 50	< 50	94	< 50	78	180	< 50	70	94	< 50	< 50	< 50	< 50	< 50	< 50	< 50

Next, values leading:

inhibition [1] [%]	inhibition [2] [%]	inhibition [3] [%]	inhibition [4] [%]	inhibition [5] [%]	inhibition [6] [%]	inhibition (LIM domain kinase 1) [%]	IC50 [7] [nM]	inhibition [8] [%]	inhibition [9] [%]	inhibition [10] [%]	inhibition [11] [%]	inhibition [12] [%]	inhibition [13] [%]	inhibition [14] [%]	inhibition [15] [%]	inhibition [16] [%]	inhibition [17] [%]	Compound
< 50	< 50	94	< 50	99	< 50	88	350	< 50	90	99	< 50	< 50	< 50	< 50	< 50	< 50	< 50	O[C@H]1CC[C@H](Nc2nccc(-n3ncc4ccccc43)n2)CC1
< 50	< 50	89	< 50	97	< 50	77	360	< 50	67	95	< 50	< 50	< 50	< 50	< 50	< 50	< 50	O[C@H]1CC[C@H](Nc2nccc(-n3ccc4ccccc43)n2)CC1

— ChEMBL document CHEMBL2424622, “Development of amino-pyrimidine inhibitors of c-Jun N-terminal kinase (JNK): kinase profiling guided optimization of a 1,2,3-benzotriazole lead” (Bioorg Med Chem Lett, 2013)
